Reference: ChEMBL document CHEMBL1136746 (2003)

Tests used:
[1] = test system: Caco-2; test: Apparent Permeability through Caco-2 cell monolayers (n = 4); type: functional, cell-based
Method in brief: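 Caco-2 cells seeded on polycarbonate inserts (0.45 µm pore, 6.5 mm) and grown 21 days to differentiate; TEER >400 Ω/cm² before and after. ³H-acetylated peptide or [¹⁴C]mannitol (200 µM) added apically in HBSS/25 mM HEPES pH 7.4, 37 °C, shaken 400 rpm. Receiver chamber swapped at 30, 90, 150 min; scintillation counting. Papp averaged over four replicates.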

[2] = species on record: Rattus norvegicus; test: Percent Hemolysis observed in rat red blood cells when Treated with 2 mM concentration; type: functional
[3] = species on record: Rattus norvegicus; test: Percent Hemolysis observed in rat red blood cells when Treated with 1 mM concentration; type: functional
[4] = species on record: Rattus norvegicus; test: Percent Hemolysis observed in rat red blood cells when Treated with 5 mM concentration; type: functional

OC[C@@H](O)[C@@H](O)[C@H](O)[C@H](O)CO
Papp [1]: 5.88 10e-6 cm s-1

CCCCCCCCCCCCOS(=O)(=O)[O-].[Na+] [SODIUM LAURYL SULFATE]
Hemolysis [2]: 51.54% | Hemolysis [3]: 12.25% | Hemolysis [4]: 62.66%
